Laboratory results published in ChEMBL document CHEMBL4354800, “Amphiphilic nebramine-based hybrids Rescue legacy antibiotics from intrinsic resistance in multidrug-resistant Gram-negative bacilli” (Eur J Med Chem, 2019).

Columns and labels:
Assay type in all cases: functional
Enterobacter cloacae = experiment: Potentiation of minocycline-induced antibacterial activity against Enterobacter cloacae 117029 assessed as fold reduction in minocycline MIC at 7.5 uM incubated for 18 hrs by broth dilution method
Procedure, shortened: (§1)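 Antibiotic MIC determined by CLSI broth microdilution (MHB, 5 × 10^5 CFU/mL, 18 h, 37 °C), once alone and once with a fixed concentration of the adjuvant. Potentiation is the ratio of the antibiotic MIC alone to its MIC in the presence of the adjuvant.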

Klebsiella pneumoniae = experiment: Potentiation of rifampicin-induced antibacterial activity against Klebsiella pneumoniae 116381 assessed as fold reduction in rifampicin MIC at 7.5 uM incubated for 18 hrs by broth dilution method; procedure, shortened: as §1
Pseudomonas aeruginosa [1] = experiment: Potentiation of minocycline-induced antimicrobial activity against MDR/XDR Pseudomonas aeruginosa isolate 100036 harboring GyrA Thr83Ile mutant assessed as minocycline MIC80 incubated for 18 hrs by broth microdilution method (reference value: 32 microg/ml); details: isolate 100036, 18 h
Pseudomonas aeruginosa [2] = experiment: Potentiation of minocycline-induced antimicrobial activity against MDR/XDR Pseudomonas aeruginosa isolate PA264-104354 harboring GyrA Thr83Ile mutant assessed as minocycline MIC80 incubated for 18 hrs by broth microdilution method (reference value: 32 microg/ml); details: isolate PA264-104354, 18 h
Pseudomonas aeruginosa [3] = experiment: Potentiation of rifampicin-induced antimicrobial activity against MDR/XDR Pseudomonas aeruginosa isolate PA260-97103 harboring GyrA Thr83Ile mutant assessed as rifampicin MIC80 incubated for 18 hrs by broth microdilution method (reference value: 16 microg/ml); details: isolate PA260-97103, 18 h
Pseudomonas aeruginosa [4] = experiment: Potentiation of minocycline-induced antimicrobial activity against MDR/XDR Pseudomonas aeruginosa isolate PA262-101856 harboring GyrA Thr83Ile mutant assessed as minocycline MIC80 incubated for 18 hrs by broth microdilution method (reference value: 32 microg/ml); details: isolate PA262-101856, 18 h
Acinetobacter baumannii [5] = experiment: Antimicrobial activity against multidrug-resistant Acinetobacter baumannii 110193 incubated for 18 hrs by broth dilution method; details: Acinetobacter baumannii, 110193, 18 h
Procedure, shortened: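 Broth microdilution per CLSI: overnight cultures set to 0.5 McFarland in saline, diluted 1:50 in Mueller-Hinton broth to a final 5 × 10^5 CFU/mL, added to 2-fold serial dilutions, incubated 18 h at 37 °C; MIC is the lowest concentration without visible turbidity, confirmed at 590 nm.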

Pseudomonas aeruginosa [6] = experiment: Potentiation of rifampicin-induced antimicrobial activity against MDR/XDR Pseudomonas aeruginosa isolate PA259-96918 harboring GyrA Thr83Ile mutant assessed as rifampicin MIC50 incubated for 18 hrs by broth microdilution method (reference value: 8 microg/ml); details: isolate PA259-96918, 18 h
Pseudomonas aeruginosa [7] = experiment: Potentiation of minocycline-induced antibacterial activity against MDR/XDR Pseudomonas aeruginosa isolate 101885 harboring GyrA T83I mutant assessed as fold reduction in minocycline MIC at 7.5 uM incubated for 18 hrs by broth microdilution method
Pseudomonas aeruginosa [8] = experiment: Potentiation of ciprofloxacin-induced antibacterial activity against MDR/XDR Pseudomonas aeruginosa isolate PA259-96918 harboring GyrA T83I mutant assessed as fold reduction in ciprofloxacin MIC at 7.5 uM incubated for 18 hrs by broth microdilution method
Pseudomonas aeruginosa [9] = experiment: Potentiation of moxifloxacin-induced antibacterial activity against wild type Pseudomonas aeruginosa PAO1 assessed as fold reduction in moxifloxacin MIC at 7.5 uM incubated for 18 hrs by broth microdilution method
Procedure, shortened: (§2)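 CLSI broth microdilution. Overnight cultures were set to 0.5 McFarland in saline, diluted 1:50 in Mueller-Hinton broth to a final 5 × 10^5 CFU/mL, and incubated 18 h at 37 °C against 2-fold antibiotic dilutions. A fixed adjuvant level was present throughout. MIC = lowest concentration with no visible turbidity, confirmed at 590 nm. Potentiation = fold drop in antibiotic MIC versus antibiotic alone.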

Pseudomonas aeruginosa [10] = experiment: Potentiation of rifampicin-induced antimicrobial activity against MDR/XDR Pseudomonas aeruginosa isolate PA262-101856 harboring GyrA Thr83Ile mutant assessed as rifampicin MIC80 incubated for 18 hrs by broth microdilution method (reference value: 16 microg/ml); details: isolate PA262-101856, 18 h
Pseudomonas aeruginosa [11] = experiment: Potentiation of rifampicin-induced antibacterial activity against MDR/XDR Pseudomonas aeruginosa isolate 91433 devoid of GyrA T83I mutant assessed as fold reduction in rifampicin MIC at 7.5 uM incubated for 18 hrs by broth microdilution method; procedure, shortened: as §2
Pseudomonas aeruginosa [12] = experiment: Potentiation of ciprofloxacin-induced antibacterial activity against MDR/XDR Pseudomonas aeruginosa isolate 91433 devoid of GyrA T83I mutant assessed as fold reduction in ciprofloxacin MIC at 9 uM incubated for 18 hrs by broth microdilution method
Pseudomonas aeruginosa [13] = experiment: Potentiation of moxifloxacin-induced antibacterial activity against MDR/XDR Pseudomonas aeruginosa isolate PA259-96918 harboring GyrA T83I mutant assessed as fold reduction in moxifloxacin MIC at 9 uM incubated for 18 hrs by broth microdilution method; procedure, shortened: as §2
Pseudomonas aeruginosa [14] = experiment: Potentiation of minocycline-induced antibacterial activity against wild type Pseudomonas aeruginosa PAO1 assessed as fold reduction in minocycline MIC at 9 uM incubated for 18 hrs by broth microdilution method; procedure, shortened: as §2
Pseudomonas aeruginosa [15] = experiment: Potentiation of ciprofloxacin-induced antibacterial activity against MDR/XDR Pseudomonas aeruginosa isolate 101243 devoid of GyrA T83I mutant assessed as fold reduction in ciprofloxacin MIC at 9 uM incubated for 18 hrs by broth microdilution method
Pseudomonas aeruginosa [16] = experiment: Potentiation of ciprofloxacin-induced antibacterial activity against MDR/XDR Pseudomonas aeruginosa isolate PA260-97103 harboring GyrA T83I mutant assessed as fold reduction in ciprofloxacin MIC at 9 uM incubated for 18 hrs by broth microdilution method
Acinetobacter baumannii [17] = experiment: Synergistic antibacterial activity against multidrug-resistant Acinetobacter baumannii ATCC 17978 assessed as fractional inhibitory concentration index in presence of rifampicin incubated for 18 hrs by broth dilution method
Pseudomonas aeruginosa [18] = experiment: Antimicrobial activity against XDR Pseudomonas aeruginosa isolate PA264 infected in Galleria mellonella larvae assessed as survival rate at 25 mg/kg co-administered with 25 mg/kg rifampicin at 2 hrs post-inoculation measured after 24 hrs relative to control
Procedure, shortened: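 G. mellonella larvae were injected with ~5 CFU of P. aeruginosa PA264 (10 µL of 5 × 10^2 CFU/mL in PBS) and held 2 h at 37 °C. A single 10 µL injection followed: monotherapy or rifampicin + compound (25+25, 50+50 or 75+75 mg/kg), with PBS as control. Larvae kept at 37 °C were scored every 6 h to 24 h; dead = no response to touch. n = 30 (two runs of 15); Kaplan-Meier.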

Escherichia coli = experiment: Synergistic antibacterial activity against Escherichia coli 94474 assessed as fractional inhibitory concentration index in presence of minocycline incubated for 18 hrs by broth dilution method
Procedure, shortened: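 Checkerboard titration of the adjuvant against the antibiotic, run under the CLSI microdilution conditions (MHB, 5 × 10^5 CFU/mL, 18 h, 37 °C). Each agent's FIC is its MIC in combination divided by its MIC alone; FICI is the sum of the two FICs. FICI ≤0.5 was read as synergy, >0.5–4.0 as no interaction, and >4.0 as antagonism.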

SMILES: COc1c(N2C[C@@H]3CCCN(CCCCCCCCCCCCO[C@@H]4[C@@H](O)[C@H](N)C[C@H](N)[C@H]4O[C@H]4O[C@H](CN)[C@@H](O)C[C@H]4N)[C@@H]3C2)c(F)cc2c(=O)c(C(=O)O)cn(C3CC3)c12.Cl.Cl.Cl.Cl.Cl
- fold change (FC) (Enterobacter cloacae): 16
- fold change (FC) (Klebsiella pneumoniae): >=1024
- MIC80 (Pseudomonas aeruginosa [1]): 1 µg/mL
- MIC80 (Pseudomonas aeruginosa [2]): 1 µg/mL
- MIC80 (Pseudomonas aeruginosa [3]): 0.13 µg/mL
- MIC80 (Pseudomonas aeruginosa [4]): 1 µg/mL
- MIC (Acinetobacter baumannii [5]): > 256 µg/mL
- MIC50 (Pseudomonas aeruginosa [6]): 0.06 µg/mL
- fold change (FC) (Pseudomonas aeruginosa [7]): 16
- fold change (FC) (Pseudomonas aeruginosa [8]): 4
- fold change (FC) (Pseudomonas aeruginosa [9]): 8
- MIC80 (Pseudomonas aeruginosa [10]): 0.13 µg/mL
- fold change (FC) (Pseudomonas aeruginosa [11]): 128

SMILES: Cl.Cl.Cl.Cl.Cl.Cl.NC[C@H]1O[C@H](O[C@H]2[C@H](OCCCCCCCCCCN3CCN(Cc4cccc5ccccc45)CC3)[C@@H](O)[C@H](N)C[C@@H]2N)[C@H](N)C[C@@H]1O
- fold change (FC) (Pseudomonas aeruginosa [12]): 8
- fold change (FC) (Pseudomonas aeruginosa [13]): 64
- fold change (FC) (Pseudomonas aeruginosa [14]): 16
- fold change (FC) (Pseudomonas aeruginosa [15]): 4
- fold change (FC) (Pseudomonas aeruginosa [16]): 8

SMILES: Cl.Cl.Cl.Cl.Cl.NC[C@H]1O[C@H](O[C@H]2[C@H](OCCCCCCCCCCCCN3CCN(c4cc5c(cc4F)c(=O)c(C(=O)O)cn5C4CC4)CC3)[C@@H](O)[C@H](N)C[C@@H]2N)[C@H](N)C[C@@H]1O
- fractional inhibitory concentration index (FICI) (Acinetobacter baumannii [17]): 0.016
- survival at 25 mg/kg (Pseudomonas aeruginosa [18]): 13%
- fractional inhibitory concentration index (FICI) (Escherichia coli): 0.063 - 0.078
